# In ChEMBL document CHEMBL3616399, “Design, synthesis, and structure-activity relationship studies of novel thienopyrrolidone derivatives with strong antifungal activity against Aspergillus fumigates” (Eur J Med Chem, 2015):
# Tests used:
# Candida albicans [1] = test: Antifungal activity against Candida albicans SC5314 after 24 hrs by serial dilution method; type: functional; details: SC5314, 24 h
# How it was run: (§1)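 MIC by broth serial dilution per NCCLS/CLSI (M27-A3 yeasts, M38-A2 filamentous) in 96-well plates; ATCC strains plus clinical isolates; C. parapsilosis 22019 run as quality-control strain in every assay. Compounds dissolved in DMSO, serially diluted in growth medium; incubation 35 °C; MIC read at 24 h (Candida), 48 h (A. fumigatus), 72 h (C. neoformans).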
# Cryptococcus neoformans = test: Antifungal activity against Cryptococcus neoformans 32609 after 72 hrs by serial dilution method; type: functional; details: Cryptococcus neoformans, 32609, 72 h; how it was run: as §1
# Candida parapsilosis = test: Antifungal activity against Candida parapsilosis 22019 after 24 hrs by serial dilution method; type: functional; details: Lodderomyces parapsilosis, 22019, 24 h; how it was run: as §1
# Nakaseomyces glabratus = test: Antifungal activity against Candida glabrata 537 after 24 hrs by serial dilution method; type: functional; details: Nakaseomyces glabratus, 537, 24 h; how it was run: as §1
# Aspergillus fumigatus = test: Antifungal activity against Aspergillus fumigatus 7544 after 48 hrs by serial dilution method; type: functional; details: Aspergillus fumigatus, 7544, 48 h; how it was run: as §1
# Candida albicans [2] = test: Antifungal activity against Candida albicans Y0109 after 24 hrs by serial dilution method; type: functional; details: Y0109, 24 h; how it was run: as §1
# Liver microsome = test: Intrinsic clearance in human liver microsomes assessed per mg of protein at 0.1 uM measured up to 60 mins by MS analysis; details: 1 h
Compound,MIC (Candida albicans [1]),MIC (Cryptococcus neoformans),MIC (Candida parapsilosis),MIC (Nakaseomyces glabratus),MIC (Aspergillus fumigatus),MIC (Candida albicans [2]),CLH (Liver microsome)
C[C@@H](N1CCc2nc(-c3cncnc3)sc2C1)[C@](O)(Cn1cncn1)c1ccc(F)cc1F,0.0312 µg/mL,0.0625 µg/mL,0.0625 µg/mL,0.0625 µg/mL,2 µg/mL,0.0625 µg/mL,–
COc1ccc(-c2cc3c(s2)CN([C@H](C)[C@](O)(Cn2cncn2)c2ccc(F)cc2F)C3=O)cn1,0.0156 µg/mL,0.0156 µg/mL,0.0156 µg/mL,0.0156 µg/mL,64 µg/mL,0.0156 µg/mL,–
C[C@@H](c1ncncc1F)[C@](O)(Cn1cncn1)c1ccc(F)cc1F [VORICONAZOLE],0.0156 µg/mL,0.0156 µg/mL,0.0156 µg/mL,0.0156 µg/mL,0.25 µg/mL,0.0156 µg/mL,–
C[C@@H](N1Cc2cc(-c3ccc(F)cc3)sc2C1=O)[C@](O)(Cn1cncn1)c1ccc(F)cc1F,0.0156 µg/mL,0.0625 µg/mL,0.0612 µg/mL,0.125 µg/mL,4 µg/mL,0.0312 µg/mL,–
COc1ccc(-c2cc3c(s2)C(=O)N([C@H](C)[C@](O)(Cn2cncn2)c2ccc(F)cc2F)C3)cn1,0.0156 µg/mL,0.0312 µg/mL,0.0312 µg/mL,0.125 µg/mL,8 µg/mL,0.0312 µg/mL,–
COc1ccc(-c2cc3c(s2)C(=O)N([C@H](C)[C@](O)(Cn2cncn2)c2ccc(F)cc2F)C3)cc1,0.0156 µg/mL,0.0625 µg/mL,0.0625 µg/mL,0.0625 µg/mL,4 µg/mL,0.0156 µg/mL,–
C[C@@H](N1CCn2nc(-c3ccc(C#N)nc3)nc2C1)[C@](O)(Cn1cncn1)c1ccc(F)cc1F,0.0156 µg/mL,0.0625 µg/mL,0.0156 µg/mL,0.0156 µg/mL,2 µg/mL,0.0156 µg/mL,–
COc1ncc(-c2cc3c(s2)CN([C@H](C)[C@](O)(Cn2cncn2)c2ccc(F)cc2F)C3=O)cn1,0.0156 µg/mL,0.0156 µg/mL,0.0156 µg/mL,0.0156 µg/mL,16 µg/mL,0.0156 µg/mL,–
COc1cccc(-c2cc3c(s2)C(=O)N([C@H](C)[C@](O)(Cn2cncn2)c2ccc(F)cc2F)C3)c1,0.0625 µg/mL,0.25 µg/mL,0.125 µg/mL,0.125 µg/mL,8 µg/mL,0.0625 µg/mL,–
Cc1cccc(-c2cc3c(s2)C(=O)N([C@H](C)[C@](O)(Cn2cncn2)c2ccc(F)cc2F)C3)c1,0.0625 µg/mL,0.125 µg/mL,0.125 µg/mL,0.0625 µg/mL,4 µg/mL,0.0625 µg/mL,–
C[C@@H](N1Cc2sc(-c3cncnc3)cc2C1=O)[C@](O)(Cn1cncn1)c1ccc(F)cc1F,0.0156 µg/mL,0.0078 µg/mL,0.0156 µg/mL,0.0156 µg/mL,32 µg/mL,0.0156 µg/mL,–
C[C@@H](N1Cc2sc(-c3cccnc3)cc2C1=O)[C@](O)(Cn1cncn1)c1ccc(F)cc1F,0.0156 µg/mL,0.0156 µg/mL,0.0156 µg/mL,0.0156 µg/mL,16 µg/mL,0.0156 µg/mL,–
C[C@@H](N1Cc2cc(-c3ccc(C#N)cc3)sc2C1=O)[C@](O)(Cn1cncn1)c1ccc(F)cc1F,0.0156 µg/mL,0.0156 µg/mL,0.0156 µg/mL,0.125 µg/mL,4 µg/mL,0.0156 µg/mL,–
C[C@@H](N1Cc2cc(-c3cncnc3)sc2C1=O)[C@](O)(Cn1cncn1)c1ccc(F)cc1F,0.0312 µg/mL,0.0312 µg/mL,0.0625 µg/mL,0.125 µg/mL,4 µg/mL,0.0156 µg/mL,–
C[C@@H](N1CCc2sc(-c3ccncc3)cc2C1)[C@](O)(Cn1cncn1)c1ccc(F)cc1F,0.25 µg/mL,0.5 µg/mL,0.5 µg/mL,4 µg/mL,> 32 µg/mL,0.5 µg/mL,–
C[C@@H](N1Cc2cc(-c3cccc(C#N)c3)sc2C1=O)[C@](O)(Cn1cncn1)c1ccc(F)cc1F,0.0625 µg/mL,0.125 µg/mL,0.125 µg/mL,0.125 µg/mL,4 µg/mL,0.0625 µg/mL,–
C[C@@H](N1Cc2sc(-c3ccccc3)cc2C1=O)[C@](O)(Cn1cncn1)c1ccc(F)cc1F,0.0156 µg/mL,0.0625 µg/mL,0.0312 µg/mL,0.0625 µg/mL,32 µg/mL,0.0312 µg/mL,–
C[C@@H](N1Cc2cc(-c3cncc(F)c3)sc2C1=O)[C@](O)(Cn1cncn1)c1ccc(F)cc1F,0.0312 µg/mL,0.0312 µg/mL,0.0312 µg/mL,0.25 µg/mL,4 µg/mL,0.0312 µg/mL,–
C[C@@H](N1Cc2cc(Br)sc2C1=O)[C@](O)(Cn1cncn1)c1ccc(F)cc1F,0.0156 µg/mL,0.0625 µg/mL,0.0156 µg/mL,0.0625 µg/mL,0.25 µg/mL,0.0156 µg/mL,5 µL/min/mg

Compound,MIC (Candida albicans [1]),MIC (Cryptococcus neoformans),MIC (Candida parapsilosis),MIC (Nakaseomyces glabratus),MIC (Aspergillus fumigatus),MIC (Candida albicans [2]),CLH (Liver microsome)
C[C@@H](N1Cc2cc(-c3cccc(Cl)c3)sc2C1=O)[C@](O)(Cn1cncn1)c1ccc(F)cc1F,0.0156 µg/mL,0.125 µg/mL,0.0625 µg/mL,0.125 µg/mL,8 µg/mL,0.0625 µg/mL,–
C[C@@H](N1Cc2sc(-c3ccc(C#N)nc3)cc2C1=O)[C@](O)(Cn1cncn1)c1ccc(F)cc1F,0.0156 µg/mL,0.0156 µg/mL,0.0156 µg/mL,0.0625 µg/mL,32 µg/mL,0.0156 µg/mL,–
C[C@@H](N1Cc2cc(-c3cncc(C#N)c3)sc2C1=O)[C@](O)(Cn1cncn1)c1ccc(F)cc1F,0.0156 µg/mL,0.0312 µg/mL,0.0156 µg/mL,0.125 µg/mL,4 µg/mL,0.0312 µg/mL,–
C[C@@H](N1Cc2cc(-c3ccc(Cl)cc3)sc2C1=O)[C@](O)(Cn1cncn1)c1ccc(F)cc1F,0.0156 µg/mL,0.0625 µg/mL,0.0625 µg/mL,0.0625 µg/mL,8 µg/mL,0.0156 µg/mL,–
C[C@@H](N1Cc2cc(-c3ccncc3)sc2C1=O)[C@](O)(Cn1cncn1)c1ccc(F)cc1F,0.0156 µg/mL,0.0156 µg/mL,0.0312 µg/mL,0.0625 µg/mL,1 µg/mL,0.0312 µg/mL,–
OC(Cn1cncn1)(Cn1cncn1)c1ccc(F)cc1F [FLUCONAZOLE],0.25 µg/mL,4 µg/mL,1 µg/mL,1 µg/mL,> 64 µg/mL,0.25 µg/mL,–
C[C@@H](n1cnc2cc(Cl)ccc2c1=O)[C@](O)(Cn1cncn1)c1ccc(F)cc1F [ALBACONAZOLE],0.0078 µg/mL,0.0078 µg/mL,0.0156 µg/mL,0.0156 µg/mL,0.25 µg/mL,0.0156 µg/mL,–
C[C@@H](N1Cc2sc(-c3ccncc3)cc2C1=O)[C@](O)(Cn1cncn1)c1ccc(F)cc1F,0.0156 µg/mL,0.0156 µg/mL,0.0312 µg/mL,0.0625 µg/mL,> 64 µg/mL,0.0156 µg/mL,–
C[C@@H](N1Cc2cc(-c3cccc(F)c3)sc2C1=O)[C@](O)(Cn1cncn1)c1ccc(F)cc1F,0.0156 µg/mL,0.0625 µg/mL,0.125 µg/mL,0.125 µg/mL,4 µg/mL,0.0625 µg/mL,–
C[C@@H](N1CCc2cc(-c3cncnc3)sc2C1)[C@](O)(Cn1cncn1)c1ccc(F)cc1F,0.25 µg/mL,0.125 µg/mL,0.125 µg/mL,1 µg/mL,32 µg/mL,0.125 µg/mL,–
C[C@@H](N1Cc2cc(-c3ccccc3)sc2C1=O)[C@](O)(Cn1cncn1)c1ccc(F)cc1F,0.0156 µg/mL,0.0625 µg/mL,0.0625 µg/mL,0.125 µg/mL,8 µg/mL,0.0312 µg/mL,–
C[C@@H](N1Cc2sc(-c3cncc(F)c3)cc2C1=O)[C@](O)(Cn1cncn1)c1ccc(F)cc1F,0.0078 µg/mL,0.0078 µg/mL,0.0156 µg/mL,0.0625 µg/mL,> 64 µg/mL,0.0156 µg/mL,–
Cc1ccc(-c2cc3c(s2)C(=O)N([C@H](C)[C@](O)(Cn2cncn2)c2ccc(F)cc2F)C3)cc1,0.0312 µg/mL,0.0625 µg/mL,0.0625 µg/mL,0.0625 µg/mL,4 µg/mL,0.0312 µg/mL,–
COc1ncc(-c2cc3c(s2)C(=O)N([C@H](C)[C@](O)(Cn2cncn2)c2ccc(F)cc2F)C3)cn1,0.0625 µg/mL,0.0625 µg/mL,0.0625 µg/mL,0.25 µg/mL,4 µg/mL,0.0625 µg/mL,–
C[C@@H](N1Cc2cc(-c3ccc(C#N)nc3)sc2C1=O)[C@](O)(Cn1cncn1)c1ccc(F)cc1F,0.125 µg/mL,0.125 µg/mL,0.125 µg/mL,0.5 µg/mL,8 µg/mL,0.0312 µg/mL,–
C[C@@H](N1Cc2cc(-c3ccc(F)nc3)sc2C1=O)[C@](O)(Cn1cncn1)c1ccc(F)cc1F,0.125 µg/mL,0.25 µg/mL,0.25 µg/mL,1 µg/mL,8 µg/mL,0.25 µg/mL,–
C[C@@H](N1Cc2sc(Br)cc2C1=O)[C@](O)(Cn1cncn1)c1ccc(F)cc1F,0.0312 µg/mL,0.125 µg/mL,0.0625 µg/mL,0.125 µg/mL,32 µg/mL,0.0625 µg/mL,–
C[C@@H](N1Cc2cc(-c3cccnc3)sc2C1=O)[C@](O)(Cn1cncn1)c1ccc(F)cc1F,0.0156 µg/mL,0.0312 µg/mL,0.0312 µg/mL,0.125 µg/mL,4 µg/mL,0.0156 µg/mL,–
